Assays:
Type in all cases: functional
HOP-92 = test: Antitumor activity against human HOP92 cells after 48 hrs by SRB assay; conditions: HOP-92, 48 h
How it was run: (§1)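 Cells grown in RPMI 1640 with 5% FBS and 2 mM L-glutamine and seeded at 5000–40,000 cells/well according to doubling time. They were preincubated 24 h at 37 °C, 5% CO2, then exposed to DMSO-solubilized compound for 48 h. Adherent cells were fixed with cold TCA (10% final), suspension cells with 16% final. Stained with 0.4% SRB; absorbance at 515 nm. Percent growth calculated against time-zero and control plates.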

SK-MEL-28 = test: Antitumor activity against human SK-MEL-28 cells after 48 hrs by SRB assay; conditions: SK-MEL-28, 48 h; how it was run: as §1
A498 = test: Antitumor activity against human A498 cells after 48 hrs by SRB assay; conditions: A498, 48 h; how it was run: as §1
SR = test: Antitumor activity against human SR cells after 48 hrs by SRB assay
How it was run: (§2)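 NCI-60 protocol. Cells were grown in RPMI 1640 with 5% FBS and 2 mM L-glutamine, plated at 5000–40,000 cells/well, and preincubated 24 h at 37 °C, 5% CO2. Time-zero plates were TCA-fixed. Compounds were in DMSO and incubated 48 h. Fixation used cold TCA (final 16% for suspension SR; final 10% for adherent lines 2-7). Plates were stained with 0.4% SRB in 1% acetic acid, solubilized in 10 mM Tris base, and read at 515 nm. Percent growth was calculated from Tz, C and Ti.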

SNB-19 = test: Antitumor activity against human SNB19 cells after 48 hrs by SRB assay; conditions: SNB-19, 48 h; how it was run: as §1
SNB-75 = test: Antitumor activity against human SNB75 cells after 48 hrs by SRB assay; conditions: SNB-75, 48 h; how it was run: as §1
UO-31 = test: Antitumor activity against human UO31 cells after 48 hrs by SRB assay; conditions: UO-31, 48 h; how it was run: as §2
M14 = test: Antitumor activity against human M14 cells after 48 hrs by SRB assay; conditions: M14, 48 h; how it was run: as §1
RPMI-8226 = test: Antitumor activity against human RPMI8226 cells after 48 hrs by SRB assay; conditions: RPMI-8226, 48 h; how it was run: as §1
A549 = test: Antitumor activity against human A549 cells after 48 hrs by SRB assay; conditions: A549, 48 h; how it was run: as §1
SW-620 = test: Antitumor activity against human SW620 cells after 48 hrs by SRB assay; conditions: SW-620, 48 h; how it was run: as §2
SN12C = test: Antitumor activity against human SN12C cells after 48 hrs by SRB assay; how it was run: as §1
HCT-15 = test: Antitumor activity against human HCT15 cells after 48 hrs by SRB assay; conditions: HCT-15, 48 h; how it was run: as §1
OVCAR-4 = test: Antitumor activity against human OVCAR4 cells after 48 hrs by SRB assay; conditions: OVCAR-4, 48 h; how it was run: as §1
HCT-116 = test: Antitumor activity against human HCT116 cells after 48 hrs by SRB assay; conditions: HCT-116, 48 h; how it was run: as §1
NCI-H23 = test: Antitumor activity against human NCI-H23 cells after 48 hrs by SRB assay; conditions: NCI-H23, 48 h; how it was run: as §1
SK-MEL-2 = test: Antitumor activity against human SK-MEL-2 cells after 48 hrs by SRB assay; conditions: SK-MEL-2, 48 h; how it was run: as §1
MDA-MB-231 = test: Antitumor activity against human MDA-MB-231 cells after 48 hrs by SRB assay; conditions: MDA-MB-231, 48 h; how it was run: as §1
SF-268 = test: Antitumor activity against human SF268 cells after 48 hrs by SRB assay; conditions: SF-268, 48 h; how it was run: as §1
SF-295 = test: Antitumor activity against human SF295 cells after 48 hrs by SRB assay; conditions: SF-295, 48 h; how it was run: as §1
RXF 393 = test: Antitumor activity against human RXF393 cells after 48 hrs by SRB assay; conditions: RXF 393, 48 h; how it was run: as §1
UACC-257 = test: Antitumor activity against human UACC257 cells after 48 hrs by SRB assay; conditions: UACC-257, 48 h; how it was run: as §2
NCI-H226 = test: Antitumor activity against human NCI-H226 cells after 48 hrs by SRB assay; conditions: NCI-H226, 48 h; how it was run: as §1
ACHN = test: Antitumor activity against human ACHN cells after 48 hrs by SRB assay; how it was run: as §1
HL-60(TB) = test: Antitumor activity against human HL-60(TB) cells after 48 hrs by SRB assay; conditions: HL-60, 48 h
How it was run: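 NCI-60 protocol: cells in RPMI 1640 with 5% FBS and 2 mM glutamine, preincubated 24 h at 37 °C with 5% CO2. Compounds from DMSO stock, tested at 10^-5 M single dose or five 10-fold doses, for 48 h. Suspension cells fixed in settled form (16% TCA final), then SRB stained and read at 515 nm. % growth is calculated against time-zero and control plates; GI50, TGI and LC50 are derived.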

DU-145 = test: Antitumor activity against human DU145 cells after 48 hrs by SRB assay; conditions: DU-145, 48 h; how it was run: as §1
HCC 2998 = test: Antitumor activity against human HCC2998 cells after 48 hrs by SRB assay; conditions: HCC 2998, 48 h; how it was run: as §1
[1] = read-out: LC50 (the source's name)

Clc1ccc(-c2nc3sc(C4CC4)nn3c2Br)cc1
GI50 (HOP-92): 5.59 µM | TGI (HOP-92): 37.9 µM | CC50 (HOP-92; [1]): > 100 µM | GI50 (SK-MEL-28): 35.6 µM | TGI (SK-MEL-28): > 100 µM | CC50 (SK-MEL-28; [1]): > 100 µM | GI50 (A498): 30.8 µM | TGI (A498): > 100 µM | CC50 (A498; [1]): > 100 µM | GI50 (SR): 2.9 µM | TGI (SR): > 100 µM | CC50 (SR; [1]): > 100 µM | GI50 (SNB-19): 15.6 µM | TGI (SNB-19): > 100 µM | CC50 (SNB-19; [1]): > 100 µM | GI50 (SNB-75): 12.2 µM | TGI (SNB-75): 51.9 µM | CC50 (SNB-75; [1]): > 100 µM | GI50 (UO-31): 16.4 µM | TGI (UO-31): > 100 µM | CC50 (UO-31; [1]): > 100 µM | GI50 (M14): 7.7 µM | TGI (M14): > 100 µM | CC50 (M14; [1]): > 100 µM | GI50 (RPMI-8226): 3.22 µM | TGI (RPMI-8226): > 100 µM | CC50 (RPMI-8226; [1]): > 100 µM | GI50 (A549): 7.42 µM | TGI (A549): > 100 µM | CC50 (A549; [1]): > 100 µM | GI50 (SW-620): 6.88 µM | TGI (SW-620): > 100 µM | CC50 (SW-620; [1]): > 100 µM | GI50 (SN12C): 14.3 µM | TGI (SN12C): > 100 µM | CC50 (SN12C; [1]): > 100 µM | GI50 (HCT-15): 2.02 µM | TGI (HCT-15): > 100 µM | CC50 (HCT-15; [1]): > 100 µM | GI50 (OVCAR-4): 12.7 µM | TGI (OVCAR-4): 82.1 µM | CC50 (OVCAR-4; [1]): > 100 µM | GI50 (HCT-116): 2.96 µM | TGI (HCT-116): > 100 µM | CC50 (HCT-116; [1]): > 100 µM | GI50 (NCI-H23): 5.1 µM | TGI (NCI-H23): > 100 µM | CC50 (NCI-H23; [1]): > 100 µM | GI50 (SK-MEL-2): 11 µM | TGI (SK-MEL-2): 59.3 µM | CC50 (SK-MEL-2; [1]): > 100 µM | GI50 (MDA-MB-231): 6.59 µM | TGI (MDA-MB-231): > 100 µM | CC50 (MDA-MB-231; [1]): > 100 µM | GI50 (SF-268): 19.3 µM | TGI (SF-268): > 100 µM | CC50 (SF-268; [1]): > 100 µM | GI50 (SF-295): 5.04 µM | TGI (SF-295): > 100 µM | CC50 (SF-295; [1]): > 100 µM | GI50 (RXF 393): 2.93 µM | TGI (RXF 393): 14.8 µM | CC50 (RXF 393; [1]): > 100 µM | GI50 (UACC-257): 4.14 µM | TGI (UACC-257): > 100 µM | CC50 (UACC-257; [1]): > 100 µM | GI50 (NCI-H226): 4.99 µM | TGI (NCI-H226): > 100 µM | CC50 (NCI-H226; [1]): > 100 µM | GI50 (ACHN): 7.07 µM | TGI (ACHN): > 100 µM | CC50 (ACHN; [1]): > 100 µM | GI50 (HL-60(TB)): 3.34 µM | TGI (HL-60(TB)): > 100 µM | CC50 (HL-60(TB); [1]): > 100 µM | GI50 (DU-145): 19.2 µM | TGI (DU-145): > 100 µM | CC50 (DU-145; [1]): > 100 µM | GI50 (HCC 2998): 8.19 µM | TGI (HCC 2998): > 100 µM | CC50 (HCC 2998; [1]): > 100 µM

Reference: ChEMBL document CHEMBL1821594, “Synthesis and anticancer evaluation of novel 2-cyclopropylimidazo[2,1-b][1,3,4]-thiadiazole derivatives” (2011)
